Results as given in publication PMC8591627 (ACS infectious diseases, 2021).
Values after ≈ are worked out from the molar mass of the structure shown.

Experiments:
[1] = system: S. aureus LAC yceI::Tn pLL39_yceI; experiment: MIC; format: cell-based, Staphylococcus aureus; conditions: genotype yceI::Tn pLL39_yceI, LAC background
LAC yceI::Tn azoR4 = experiment: MIC; format: cell-based, Staphylococcus aureus; conditions: genotype yceI::Tn azoR4
LAC pEPSA5_azoR = experiment: MIC; format: cell-based, Staphylococcus aureus; conditions: cultured with 1% xylose
In short: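 pEPSA vector strains were cultured with 1% xylose for induction. Overnight Mueller-Hinton cultures (37 °C, 200 rpm) were diluted 1/1000 into serial dilutions of test compound in Mueller-Hinton broth in 96-well plates. Plates were incubated statically at 37 °C for 18 h. Values are representative of three independent experiments.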

LAC yceI::Tn azoR3 = experiment: MIC; format: cell-based, Staphylococcus aureus
S. aureus (ATCC 43300) [2] = experiment: Nitric oxide release assay, Griess reagent; format: cell-based, Staphylococcus aureus; conditions: 100 μM, over 48 h; positive control DEA-NONOate
In short: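 ATCC 43300 was grown in Mueller-Hinton medium to OD600 0.4 and split three ways: untreated, 100 μM test compound, or 100 μM DEA-NONOate. At 24 and 48 h, samples were centrifuged and supernatants were mixed with fresh Griess reagent for 30 min at room temperature. Absorbance at 548 nm was converted to nitrite against sodium nitrite standards (50–0.78 μM, 2-fold) made in medium.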

[3] = Mouse pharmacokinetic study; format: in vivo; conditions: CD-1 mice, oral 25 mg/kg, 0.5-5 h
In short: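 Two female CD-1 mice received one oral 25 mg/kg dose in 20% DMA/80% PEG300. K2EDTA blood was taken pre-dose and at 0.5, 1, 3 and 5 h, and plasma was stored at −80 °C. Samples were precipitated with acetonitrile/methanol containing a verapamil internal standard and analysed by LC-MS/MS in MRM positive mode. Standard curves were made in CD-1 plasma, and QCs had to fall within 20% of nominal.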

MRSA culture = experiment: Time-kill curve; format: cell-based, Staphylococcus aureus
LAC azoR::Tn = experiment: MIC; format: cell-based, Staphylococcus aureus; conditions: genotype azoR::Tn, LAC background
In short: (§1)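 Overnight cultures were grown in 5 mL Mueller-Hinton at 37 °C with shaking at 200 rpm. They were diluted 1/1000 into 96-well plates holding serial dilutions of test compound in Mueller-Hinton broth. Plates were sealed against drying and incubated statically at 37 °C for 18 h before reading. All strains are isogenic and in the LAC background.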

S. aureus LAC pLL39 = experiment: MIC; format: cell-based, Staphylococcus aureus; conditions: genotype pLL39, LAC background
[4] = system: S. aureus LAC yceI::Tn pLL39_yceI2; experiment: MIC; format: cell-based, Staphylococcus aureus; conditions: genotype yceI::Tn pLL39_yceI2, LAC background
LAC yceI::Tn azoR1 = experiment: MIC; format: cell-based, Staphylococcus aureus
In short: as §1

LAC yceI::Tn azoR1 pCM28 = experiment: MIC; format: cell-based, Staphylococcus aureus
In short: as §1

LAC yceI::Tn pCM28_azoR = experiment: MIC; format: cell-based, Staphylococcus aureus
In short: as §1

[5] = system: LAC yceI::Tn azoR2 pCM28_azoR; experiment: MIC; format: cell-based, Staphylococcus aureus
In short: as §1

LAC yceI::Tn azoR2 pCM28 = experiment: MIC; format: cell-based, Staphylococcus aureus
In short: as §1

LAC pEPSA5 = experiment: MIC; format: cell-based, Staphylococcus aureus
In short: (§2)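 LAC strains carried empty pEPSA5 or pEPSA5_yceI (yceI under a xylose-inducible promoter). They were grown overnight with or without xylose induction; for the azoR overexpression set, pEPSA strains were cultured with 1% xylose. The 1/1000 inoculum went into Mueller-Hinton broth with serial compound dilutions, incubated statically at 37 °C for 18 h. Values represent three independent experiments.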

LAC yceI::Tn azoR2 = experiment: MIC; format: cell-based, Staphylococcus aureus
In short: as §1

LAC pEPSA5_yceI = experiment: MIC; format: cell-based, Staphylococcus aureus; conditions: for MIC: LAC pEPSA5_yceI
In short: as §2

[6] = system: S. aureus LAC yceI::Tn pLL39; experiment: MIC; format: cell-based, Staphylococcus aureus; conditions: genotype yceI::Tn pLL39, LAC background
LAC yceI::Tn azoR3 pCM28 = experiment: MIC; format: cell-based, Staphylococcus aureus
In short: as §1

[7] = system: S. aureus LAC yceI::Tn pLL39_yceI1; experiment: MIC; format: cell-based, Staphylococcus aureus; conditions: genotype yceI::Tn pLL39_yceI1, LAC background
S. aureus (ATCC 43300) [8] = experiment: Membrane depolarization assay; format: cell-based, Staphylococcus aureus; conditions: 4.5x MIC, 10 min; positive control sodium deoxycholate
In short: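 ATCC 43300 was grown from a single colony in Mueller-Hinton to OD600 0.5, then loaded with DiBAC4 (final 20 μg/mL) for 5 min. Bacteria plus dye received test compound at 4.5x MIC; controls were no addition (negative) and 0.05% w/v sodium deoxycholate (positive). Fluorescence (ex 490/em 510 nm) was read every 5 s for 10 min, in triplicate.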

VISA strains = experiment: MIC versus VISA clinical isolates; format: cell-based, Staphylococcus aureus; conditions: six clinical isolates of VISA
[9] = system: LAC yceI::Tn azoR3 pCM28_azoR; experiment: MIC; format: cell-based, Staphylococcus aureus
In short: as §1

[10] = system: JSF-3151–resistant strains; experiment: MIC versus JSF-3151-resistant strains compared to the parental strain; format: cell-based, Staphylococcus aureus; conditions: yceI promoter mutants versus parent

O=C(Nc1cc(Cl)cc2cccnc12)c1ccc([N+](=O)[O-])s1 [JSF-3151]
MIC [1]: 1.6 µg/mL (≈ 4.79 µM) | MIC (LAC yceI::Tn azoR4): 25 µg/mL (≈ 74.9 µM) | MIC (LAC pEPSA5_azoR): 0.39 µg/mL (≈ 1.17 µM) | MIC shift versus yceI::Tn parental strain (LAC yceI::Tn azoR3; azoR3 (Thr121Ile)): 64 fold | MIC (LAC yceI::Tn azoR3; genotype yceI::Tn azoR3): >50 µg/mL | NO• production as nitrite in supernatant (Griess reagent) (S. aureus (ATCC 43300) [2]): neither DAF-FM (over 2 h) nor the Griess reagent (over 48 h) evidenced NO• production | mouse plasma level relative to MIC [3]: inability to reach the MIC over a 5 h time period | time to sterilize a MRSA culture (MRSA culture; 1x MIC): ≤ 4 h | speed of sterilization relative to vancomycin (MRSA culture; both at 1x MIC): more than six times faster than vancomycin | MIC (LAC azoR::Tn): 50 µg/mL (≈ 150 µM) | half-life t1/2 in mouse liver microsomes: 1.46 min | MIC (S. aureus LAC pLL39): 6.2 µg/mL (≈ 18.6 µM) | MIC [4]: 50 µg/mL (≈ 150 µM) | MIC shift versus yceI::Tn parental strain (LAC yceI::Tn azoR1; azoR1 (Trp100stop)): 15 fold | MIC (LAC yceI::Tn azoR1; genotype yceI::Tn azoR1): 12 µg/mL (≈ 36 µM) | MIC (LAC yceI::Tn azoR1 pCM28): >50 µg/mL | MIC (LAC yceI::Tn pCM28_azoR): 0.78 µg/mL (≈ 2.34 µM) | MIC [5]: 1.5 µg/mL (≈ 4.49 µM) | MIC (LAC yceI::Tn azoR2 pCM28): 25 µg/mL (≈ 74.9 µM) | MIC (LAC pEPSA5; LAC pEPSA5, cultured with 1% xylose (Table 6)): 1.5 µg/mL (≈ 4.49 µM) | MIC (LAC pEPSA5; LAC pEPSA5, growth with xylose +): 0.78 µg/mL | MIC (LAC pEPSA5; LAC pEPSA5, growth with xylose −): 0.78 µg/mL (≈ 2.34 µM) | MIC shift versus yceI::Tn parental strain (LAC yceI::Tn azoR2; azoR2 (Trp60stop)): 32 fold | MIC (LAC yceI::Tn azoR2; genotype yceI::Tn azoR2): 25 µg/mL (≈ 74.9 µM) | MIC (LAC pEPSA5_yceI; growth with xylose +): >50 µg/mL | MIC (LAC pEPSA5_yceI; growth with xylose −): 3.1 µg/mL (≈ 9.29 µM) | resistance versus strain carrying empty vector pEPSA5 (LAC pEPSA5_yceI; overnight induction with xylose): > 64 fold | MIC [6]: 0.78 µg/mL (≈ 2.34 µM) | MIC (LAC yceI::Tn azoR3 pCM28): >50 µg/mL | MIC [7]: 50 µg/mL (≈ 150 µM) | membrane depolarization (DiBAC4 fluorescence) (S. aureus (ATCC 43300) [8]): failed to compromise the cell membrane | MIC versus VISA compared to MRSA (VISA strains): even greater potency | MIC [9]: 1.5 µg/mL (≈ 4.49 µM) | loss of susceptibility of three representative mutants [10]: > 16 fold
